From ChEMBL document CHEMBL5154920, “Ispinesib as an Effective Warhead for the Design of Autophagosome-Tethering Chimeras: Discovery of Potent Degraders of Nicotinamide Phosphoribosyltransferase (NAMPT)” (J Med Chem, 2022)
Activity calls are given as the source filed them. The rule behind the calls is not given here.

How the values were obtained:
[1] = target: T1, Microtubule-associated protein 1 light chain 3 beta (Homo sapiens, UniProt Q9GZQ8); test: Binding affinity to human recombinant LC3B assessed as dissociation constant by isothermal titration calorimetry
Outline: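 Reverse titration of recombinant LC3B (1500 μM in syringe) into a cell holding 100 μM ligand, in 20 mM HEPES-HCl pH 7.3, 100 mM NaCl, 1% DMSO, at 25 °C. Injections were spaced 120 s apart so the signal returned to baseline. Thermodynamic parameters and KD came from the titration isotherm.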

[2] = Inhibition of kinesin spindle protein (unknown origin); parameters: species or system Homo sapiens
[3] = system: A2780; test: Cytotoxicity against human A2780 cells; type: functional, cell-based
[4] = target: T2, LC3/Nicotinamide phosphoribosyltransferase (Homo sapiens) (UniProt P43490+Q9BXW4+Q9GZQ8+Q9H492); test: Autophagosome tethering activity at NAMPT overexpressing human A2780 cells assessed as lysosome-mediated degradation of NAMPT at 3 uM incubated for 48 hrs; type: cell-based
Outline: (§1)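 A2780 cells were exposed to compound for 48 h. The medium was then removed and the cells washed three times with PBS and lysed on ice in RIPA buffer for 30 min. Lysates were centrifuged at 1.2 × 10^5 g, 4 °C, for 15 min. Protein was quantified by BCA and denatured at 100 °C. Blots were blocked in 5% BSA/TBST for 2 h, probed with primary antibody at 4 °C overnight and secondary for 1 h, and NAMPT was read on Odyssey.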

[5] = target: T3, Nicotinamide phosphoribosyltransferase (Homo sapiens, UniProt P43490); test: Inhibition of NAMPT (unknown origin) measured after 90 mins by measuring fluorescence intensity
Target sequence in this assay (P43490 whole entry): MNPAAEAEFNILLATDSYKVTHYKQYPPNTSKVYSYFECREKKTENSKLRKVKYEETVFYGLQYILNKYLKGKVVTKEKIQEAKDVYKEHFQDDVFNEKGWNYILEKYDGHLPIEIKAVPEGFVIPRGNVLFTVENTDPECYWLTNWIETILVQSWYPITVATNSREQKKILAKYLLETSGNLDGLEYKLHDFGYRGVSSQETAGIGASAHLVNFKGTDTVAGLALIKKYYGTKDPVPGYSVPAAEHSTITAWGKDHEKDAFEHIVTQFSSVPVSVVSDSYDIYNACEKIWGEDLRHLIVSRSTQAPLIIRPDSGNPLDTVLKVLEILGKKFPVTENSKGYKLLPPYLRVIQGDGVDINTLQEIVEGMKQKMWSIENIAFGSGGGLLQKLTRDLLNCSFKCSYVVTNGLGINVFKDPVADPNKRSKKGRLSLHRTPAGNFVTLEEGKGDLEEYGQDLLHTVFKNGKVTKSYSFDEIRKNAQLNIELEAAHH

[6] = target: T2, LC3/Nicotinamide phosphoribosyltransferase (Homo sapiens); test: Autophagosome tethering activity at NAMPT overexpressing human A2780 cells assessed as lysosome-mediated degradation of NAMPT at 0.1 uM incubated for 48 hrs; type: cell-based; outline: as §1
[7] = system: HeLa; test: Drug localization in human HeLa cells by measuring colocalization with lysosome probe treated for 2 hrs by confocal microscopy; type: functional, cell-based
Outline: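 HeLa cells were treated with the green fluorescent probe for 2 h, then stained with a red lysosome probe for another 1.5 h. Colocalization was imaged by confocal microscopy.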

[8] = target: T1, Microtubule-associated protein 1 light chain 3 beta; test: Binding affinity to human recombinant LC3B assessed as dissociation constant incubated for 30 mins by fluorescence anisotropy assay
Outline: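 Fluorescence anisotropy used fluorescein-labeled ispinesib as the tracer, diluted to 50 nM in HEPES buffer, final 25 nM. A twofold serial dilution of LC3 protein in HEPES buffer was added. KD was derived from anisotropy. Measurements were done in triplicate and given as mean ± standard deviation.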

[9] = system: HCT-116; test: Antiproliferative activity against human HCT-116 cells expressing NAMPT assessed as cell growth inhibition incubated for 72 hrs; type: functional, cell-based
[10] = target: T3, Nicotinamide phosphoribosyltransferase; test: Binding affinity to NAMPT in human A2780 cell lysate assessed as thermal stability incubated at 51 to 63 degree Celsius for 4 hrs by Western blotting based CETSA method; type: subcellular
Outline: (§2)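 CETSA: A2780 cells were seeded at × 107/well and incubated overnight at 37 °C, 5% CO2. Compound was added at the indicated concentration for 4 h. Cells were collected and lysed by three 5-min liquid-nitrogen freeze cycles, then centrifuged at 1.2 × 10^5 g, 4 °C, for 15 min. Supernatants were denatured at 100 °C and protein level was detected by SDS-PAGE.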
Target sequence in this assay (P43490 whole entry, looked up): as the sequence (P43490 whole entry) above

[11] = system: A2780; test: Binding affinity to KSP in human A2780 cell lysate incubated at 51 to 63 degree Celsius for 4 hrs by Western blotting based CETSA method; type: subcellular; outline: as §2
[12] = system: MDA-MB-231; test: Antiproliferative activity against human MDA-MB-231 cells overexpressing NAMPT assessed as cell growth inhibition incubated for 72 hrs; type: functional, cell-based
[13] = target: T1, Microtubule-associated protein 1 light chain 3 beta; test: Binding affinity to LC3B (unknown origin) assessed as dissociation constant by surface plasmon resonance analysis
[14] = system: A2780; test: Antiproliferative activity against human A2780 cells overexpressing NAMPT assessed as cell growth inhibition incubated for 72 hrs; type: functional, cell-based; details: A2780, 72 h
[15] = Stability of compound in 1640 culture medium measured up to 72 hrs by HPLC analysis; type: physicochemical

| Activity [4] [%] | IC50 [5] [nM] | Activity [6] [%] | Compound | other results |
| --- | --- | --- | --- | --- |
| 93 | 13 | 33 | Cc1ccc(C(=O)N(CCCNC(=O)CCCCCCCCCCN2CCN(S(=O)(=O)c3ccc(NC(=S)NCc4cccnc4)cc3)CC2)[C@@H](c2nc3cc(Cl)ccc3c(=O)n2Cc2ccccc2)C(C)C)cc1 |  |
| 83 | 19 | 1 | Cc1ccc(C(=O)N(CCCNC(=O)CCCCCCCN2CCN(S(=O)(=O)c3ccc(NC(=S)NCc4cccnc4)cc3)CC2)[C@@H](c2nc3cc(Cl)ccc3c(=O)n2Cc2ccccc2)C(C)C)cc1 |  |
| 92 | 34 | 85 | Cc1ccc(C(=O)N(CCCNC(=O)CCCCCCCCCN2CCN(S(=O)(=O)c3ccc(NC(=S)NCc4cccnc4)cc3)CC2)[C@@H](c2nc3cc(Cl)ccc3c(=O)n2Cc2ccccc2)C(C)C)cc1 |  |
| 91 | 23 | 90 | Cc1ccc(C(=O)N(CCCNC(=O)CCCCCCCCN2CCN(S(=O)(=O)c3ccc(NC(=S)NCc4cccnc4)cc3)CC2)[C@@H](c2nc3cc(Cl)ccc3c(=O)n2Cc2ccccc2)C(C)C)cc1 | Activity [9]: Active; Activity [10]: Active; Activity [11]: Active; Activity [12]: Active; Kd [13]: 933 nM; IC50 [14]: 46 nM; Stability [15]: Stable |

The remaining lines, values behind:

| Compound | Activity [4] [%] | IC50 [5] [nM] | Activity [6] [%] | other results |
| --- | --- | --- | --- | --- |
| Cc1ccc(C(=O)N(CCCN)[C@H](c2nc3cc(Cl)ccc3c(=O)n2Cc2ccccc2)C(C)C)cc1 |  |  |  | Kd [1]: 11.8 µM; IC50 [2]: 0.5 nM; Activity [3]: Active |
| Cc1ccc(C(=O)N(CCCNC(=O)CCOCCOCCOCCN2CCN(S(=O)(=O)c3ccc(NC(=S)NCc4cccnc4)cc3)CC2)[C@@H](c2nc3cc(Cl)ccc3c(=O)n2Cc2ccccc2)C(C)C)cc1 | 91 | 10 | 76 |  |
| Cc1ccc(C(=O)N(CCCNC(=O)CCOCCN2CCN(S(=O)(=O)c3ccc(NC(=S)NCc4cccnc4)cc3)CC2)[C@@H](c2nc3cc(Cl)ccc3c(=O)n2Cc2ccccc2)C(C)C)cc1 | 86 | 10 | 1 |  |
| Cc1ccc(C(=O)N(CCCNC(=S)Nc2ccc3c(c2)C(=O)OC32c3ccc(O)cc3Oc3cc(O)ccc32)[C@@H](c2nc3cc(Cl)ccc3c(=O)n2Cc2ccccc2)C(C)C)cc1 |  |  |  | Activity [7]: Active; Kd [8]: 175 nM |
| O=S(=O)(c1ccc(NC(=S)NCc2cccnc2)cc1)N1CCNCC1 |  |  |  | IC50 [14]: 490 nM |
| Cc1ccc(C(=O)N(CCCNC(=O)CCCCCCN2CCN(S(=O)(=O)c3ccc(NC(=S)NCc4cccnc4)cc3)CC2)[C@@H](c2nc3cc(Cl)ccc3c(=O)n2Cc2ccccc2)C(C)C)cc1 | 86 | 15 | 9 |  |
